Measurements published in ChEMBL document CHEMBL5357047, “The development of thymol-isatin hybrids as broad-spectrum antibacterial agents with potent anti-MRSA activity” (RSC Med Chem, 2024).
In brackets after ≈: the same amount, converted by molar mass. Activity calls are given as the source filed them. No cut-off for these calls is given here.

Key:
Klebsiella pneumoniae [1] = test: Antibacterial activity against clinically isolated Klebsiella pneumoniae RBRJ024 assessed as inhibition of bacterial growth at 50 uM measured after 48 hrs by agar well diffusion method; format: functional; settings: read-out: IZ
Staphylococcus aureus [2] = test: Antibacterial activity against Staphylococcus aureus MTCC 740 assessed as inhibition of bacterial growth at 50 uM measured after 48 hrs by agar well diffusion method; format: functional; settings: read-out: IZ
Staphylococcus aureus [3] = test: Anti-biofilm activity against Methicillin-resistant Staphylococcus aureus assessed as biofilm volume/area at 2XMIC measured after 48 hrs by crystal violet staining based phase contrast microscopy (reference value: 18.37 +/-1.14 um3/um2); format: functional
[4] = target: T1, 4,4'-diapophytoene synthase (Staphylococcus aureus) (UniProt A9JQL9); test: Inhibition of CrtM in Methicillin-resistant Staphylococcus aureus assessed as inhibition of staphyloxanthin production by measuring reduction in 4,4'-diapophytoene level at 1/4XMIC measured after 24 hrs by spectroscopic analysis
T1 sequence (whole entry): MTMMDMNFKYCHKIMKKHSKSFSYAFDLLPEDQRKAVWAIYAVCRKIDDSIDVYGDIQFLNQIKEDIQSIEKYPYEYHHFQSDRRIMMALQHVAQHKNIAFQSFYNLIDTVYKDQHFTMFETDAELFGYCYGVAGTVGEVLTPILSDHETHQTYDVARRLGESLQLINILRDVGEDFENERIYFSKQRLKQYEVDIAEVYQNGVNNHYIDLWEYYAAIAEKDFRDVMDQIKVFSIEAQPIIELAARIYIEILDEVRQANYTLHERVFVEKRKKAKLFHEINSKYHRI
Method in brief: (§1)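 Cells pelleted, PBS-washed, extracted overnight in methanol at 37 °C. Supernatant absorbance read at 462 nm (staphyloxanthin), 286 nm (4,4′-diapophytoene), 435 nm (4,4′-diaponeurosporene) or 455 nm (4,4′-diaponeurosporenic acid). % inhibition = (control − treated)/control × 100.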

Staphylococcus aureus [5] = test: Bacteriostatic activity against Methicillin-resistant Staphylococcus aureus assessed as reduction in colony formation units at 1/2XMIC measured after 48 hrs by time-kill assay; format: functional, organism-based
Method in brief: (§2)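 Samples taken at 1, 2, 4, 8, 12, 24 and 48 h, diluted in 0.9% saline and plated on Mueller Hinton agar (48 h, 37 °C). CFU counted and log10 CFU mL−1 plotted against time. Triplicate.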

Staphylococcus aureus [6] = test: Bactericidal activity against Methicillin-resistant Staphylococcus aureus ATCC 33591 assessed as inhibition of bacterial growth measured after 48 hrs by agar plate method; format: functional
Method in brief: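 MBC: aliquots from microdilution wells without colour change subcultured on drug-free Mueller Hinton agar, 48 h at 37 °C aerobically. MBC is the lowest concentration with no visible growth. Triplicate.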

Enterococcus faecalis = test: Antibacterial activity against clinically isolated Enterococcus faecalis RBRJ015 assessed as inhibition of bacterial growth at 50 uM measured after 48 hrs by agar well diffusion method; format: functional; settings: read-out: IZ
[7] = target: T1, 4,4'-diapophytoene synthase (Staphylococcus aureus); test: Inhibition of CrtM in Methicillin-resistant Staphylococcus aureus assessed as reduction in staphyloxanthin level at 1/4XMIC measured after 24 hrs by spectroscopic analysis; method in brief: as §1
Staphylococcus aureus [8] = test: Disruption of biofilms against 48 hrs preformed Methicillin-resistant Staphylococcus aureus assessed as eradication of biofilms measured after 24 hrs by crystal violet staining method; format: functional
Method in brief: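 MRSA (1 × 10^5 CFU mL−1, diluted 1:100) grown 48 h at 37 °C in tryptone soy broth with 3% glucose. […] Saline wash, 95% ethanol fixation 30 min, 0.1% crystal violet 30 min at 25 °C, elution with 95% ethanol, OD 545 nm. MBEC determined. Triplicate.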

Klebsiella pneumoniae [9] = test: Antibacterial activity against clinically isolated Klebsiella pneumoniae RBRJ019 assessed as inhibition of bacterial growth at 50 uM measured after 48 hrs by agar well diffusion method; format: functional; settings: read-out: IZ
Escherichia coli = test: Antibacterial activity against clinically isolated Escherichia coli RBRJ005 assessed as inhibition of bacterial growth at 50 uM measured after 48 hrs by agar well diffusion method; format: functional; settings: read-out: IZ
Pseudomonas aeruginosa = test: Antibacterial activity against Pseudomonas aeruginosa MTCC 424 assessed as inhibition of bacterial growth at 50 uM measured after 48 hrs by agar well diffusion method; format: functional; settings: read-out: IZ
Staphylococcus aureus [10] = test: Bactericidal activity against clinically isolated Methicillin-resistant Staphylococcus aureus assessed as inhibition of bacterial growth measured after 48 hrs by agar plate method; format: functional
Staphylococcus aureus [11] = test: Anti-biofilm activity against Methicillin-resistant Staphylococcus aureus assessed as interruption in well organized and aggregated biofilm at 1/2 to 2X MIC measured after 48 hrs by scanning electron microscopy; format: functional, organism-based
Staphylococcus aureus [12] = test: Anti-biofilm activity against Methicillin-resistant Staphylococcus aureus assessed as mean thickness of biofilm at 1/2XMIC measured after 48 hrs by crystal violet staining based phase contrast microscopy (reference value: 15.03+/-1.63 um); format: functional
[13] = Toxicity against Galleria mellonella assessed as metabolic activity of larva at 20 mg/kg measured every 12 hrs for 120 hrs; format: organism-based; settings: in vivo
Method in brief: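 Uninfected Galleria mellonella larvae (0.2–0.4 g, ten per group) given 20 mg kg−1 compound, alongside untreated, PBS and PBS + 2% DMSO vehicle controls; held at 37 °C and checked every 12 h for 120 h. Larvae that turned black and gave no response to stimulus counted dead; percentage survival recorded.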

Staphylococcus aureus [14] = test: Antibacterial activity against Methicillin-resistant Staphylococcus aureus ATCC 33591 assessed as inhibition of bacterial growth at 50 uM measured after 48 hrs by agar well diffusion method; format: functional; settings: read-out: IZ
Method in brief: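 Agar well diffusion on Mueller Hinton agar seeded with bacteria at 0.5 McFarland. […] Incubated 48 h at 37 °C aerobically; zone of inhibition diameter (mm) measured. Triplicate.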

Staphylococcus aureus [15] = test: Bactericidal activity against Methicillin-resistant Staphylococcus aureus assessed as reduction in colony formation units at 1 to 2XMIC measured after 48 hrs by time-kill assay; format: functional, organism-based; method in brief: as §2
[16] = Toxicity against Galleria mellonella assessed as survival rate of larva at 20 mg/kg measured every 12 hrs for 120 hrs; format: organism-based; settings: in vivo
Method in brief: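 Uninfected Galleria mellonella larvae (0.2–0.4 g, 10 per group) given 20 mg kg−1. Controls: untreated, PBS, and PBS + 2% DMSO vehicle. Held at 37 °C and monitored every 12 h for 120 h; larvae that were black and unresponsive counted dead. Percentage survival plotted.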

Staphylococcus aureus [17] = test: Anti-biofilm activity against Methicillin-resistant Staphylococcus aureus assessed as mean thickness of biofilm at 2XMIC measured after 48 hrs by crystal violet staining based phase contrast microscopy (reference value: 15.03+/-1.63 um); format: functional
Staphylococcus aureus [18] = test: Antibacterial activity against clinically isolated Staphylococcus aureus RBRJ010 assessed as inhibition of bacterial growth at 50 uM measured after 48 hrs by agar well diffusion method; format: functional; settings: read-out: IZ
Staphylococcus aureus [19] = test: Antibacterial activity against Staphylococcus aureus MTCC 740 assessed as inhibition of bacterial growth measured after 48 hrs by broth microdilution method; format: functional
Klebsiella pneumoniae [20] = test: Antibacterial activity against Klebsiella pneumoniae MTCC 109 assessed as inhibition of bacterial growth at 50 uM measured after 48 hrs by agar well diffusion method; format: functional; settings: read-out: IZ
[21] = Selectivity index, ratio of IC50 for cytotoxicity against mouse L929 cells to MIC for antibacterial activity against clinically isolated Methicillin-resistant Staphylococcus aureus; format: toxicity, cell-based; settings: read-out: Selectivity Index
Staphylococcus aureus [22] = test: Anti-biofilm activity against Methicillin-resistant Staphylococcus aureus assessed as cell leakage and irregular surface at 1 to 2X MIC measured after 48 hrs by scanning electron microscopy; format: functional, organism-based

`Cc1ccc(C(C)C)c(OCc2cn(CCCN3C(=O)C(=O)c4ccccc43)nn2)c1` showed a zone of inhibition at 50 µM (Klebsiella pneumoniae [1]) of 21.2 mm, a zone of inhibition at 50 µM (Staphylococcus aureus [2]) of 28.6 mm and an Activity (Staphylococcus aureus [3]) of 0.69 um3/um2. The inhibition [4] was 86%, the Activity (Staphylococcus aureus [5]) was “Active” and the MBC (Staphylococcus aureus [6]) was 7.8 µM (≈ 3.26 µg/mL). For the same molecule, the zone of inhibition at 50 µM (Enterococcus faecalis) was 20.2 mm, the inhibition [7] was 86% and the MBEC (Staphylococcus aureus [8]) was 7.8 µM. For the same molecule, the zone of inhibition at 50 µM (Klebsiella pneumoniae [9]) was 20.2 mm, the zone of inhibition at 50 µM (Escherichia coli) was 19.3 mm and the zone of inhibition at 50 µM (Pseudomonas aeruginosa) was 22.3 mm. The MBC (Staphylococcus aureus [10]) was 3.9 µM (≈ 1.63 µg/mL), the Activity (Staphylococcus aureus [11]) was “Active” and the Activity (Staphylococcus aureus [12]) was 2.97 um. The Activity [13] was “Non-Toxic”, the zone of inhibition at 50 µM (Staphylococcus aureus [14]) was 27.5 mm and the Activity (Staphylococcus aureus [15]) was “Active”. It also gave a survival at 120 h [16] of 90%, an Activity (Staphylococcus aureus [17]) of 0.16 um and a zone of inhibition at 50 µM (Staphylococcus aureus [18]) of 27.1 mm. The MIC (Staphylococcus aureus [19]) was 1.9 µM (≈ 0.795 µg/mL), the zone of inhibition at 50 µM (Klebsiella pneumoniae [20]) was 21.4 mm and the selectivity ratio [21] was 65. The Activity (Staphylococcus aureus [22]) was “Active”.
